Test results reported in ChEMBL document CHEMBL1147664, “(S)-4,5-dihydro-2-(2-hydroxy-4-hydroxyphenyl)-4-methyl-4-thiazolecarboxylic acid polyethers: a solution to nephrotoxicity” (J Med Chem, 2006).

Legend:
Rattus norvegicus [1] = test: Iron-clearing efficiency in non-iron-overloaded Sprague-Dawley rat at 300 umol/kg, po; assay type: functional
Procedure, shortened: (§1)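 Bile-duct-cannulated, non-iron-overloaded male Sprague-Dawley rats (400–450 g), single 300 μmol/kg dose po or sc, given in water or as the monosodium salt depending on compound. Bile collected at 3-h intervals for 24 h; urine at 24 h. Efficiency = (treated minus control iron excretion) / theoretical output, as percent; mean ± SEM.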

Rattus norvegicus [2] = test: Iron-clearing efficiency in non-iron-overloaded Sprague-Dawley rat at 300 umol/kg, sc; assay type: functional; procedure, shortened: as §1
Sapajus apella [3] = test: Iron-clearing efficiency in iron-loaded Cebus apella at 150 umol/kg, po; assay type: functional
Procedure, shortened: (§2)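 Cebus apella monkeys (3.5–4 kg), iron overloaded with iv iron dextran (about 500 mg Fe/kg), used at least 60 d later; single 150 μmol/kg dose. Feces and urine collected every 24 h from 4 d before to 5 d after dosing; iron by flame atomic absorption. Efficiency = (2-day post-drug iron minus mean 4-day baseline) / theoretical output, as percent; mean ± SEM.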

Sapajus apella [4] = test: Iron-clearing efficiency in iron-loaded Cebus apella at 150 umol/kg, sc; assay type: functional; procedure, shortened: as §2
[5] = Apparent partition coefficient of the compound at pH7.4; assay type: physicochemical; settings: octanol/water, pH 7.4; read-out: LogD7.4
Procedure, shortened: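 Apparent partition coefficient by shake-flask direct method between octanol and TRIS buffer, pH 7.4; reported as log of the fraction in the octanol layer (log P_app).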

[6] = Distribution in Sprague-Dawley rat plasma at 300 umol/kg, sc after 2 hrs; assay type: ADME, organism-based
Procedure, shortened: (§3)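 Male Sprague-Dawley rats (250–350 g), single sc 300 μmol/kg dose; euthanized by CO2 at 2, 4, 6, 8 h (n = 3 per time point). Citrated cardiac-puncture plasma; tissues homogenized in water 1:2 (w/v), proteins precipitated with methanol at −20 °C, filtered. Reversed-phase HPLC with UV at 310 nm; levels from calibration curves, as nmol/g wet weight; detection limit about 5 nmol/g.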

[7] = Distribution in Sprague-Dawley rat plasma at 300 umol/kg, sc after 8 hrs; assay type: ADME, organism-based; procedure, shortened: as §3
Rattus norvegicus [8] = test: Distribution in Sprague-Dawley rat pancreas at 300 umol/kg, sc after 2 hrs; assay type: ADME, organism-based; settings: in vivo; procedure, shortened: as §3
Rattus norvegicus [9] = test: Nephrotoxicity in rat at 300 umol/kg; settings: in vivo
Plasma = test: Distribution in Sprague-Dawley rat plasma at 300 umol/kg, sc; assay type: ADME; settings: read-out: Cp; procedure, shortened: as §3
Rattus norvegicus [10] = test: Distribution in Sprague-Dawley rat pancreas at 300 umol/kg, sc after 8 hrs; assay type: ADME, organism-based; settings: in vivo; procedure, shortened: as §3
Rattus norvegicus [11] = test: Distribution in Sprague-Dawley rat heart at 300 umol/kg, sc after 2 hrs; assay type: ADME, organism-based; settings: in vivo; procedure, shortened: as §3
Rattus norvegicus [12] = test: Distribution in Sprague-Dawley rat heart at 300 umol/kg, sc after 4 hrs; assay type: ADME, organism-based; settings: in vivo; procedure, shortened: as §3
Rattus norvegicus [13] = test: Distribution in Sprague-Dawley rat heart at 300 umol/kg, sc after 8 hrs; assay type: ADME, organism-based; settings: in vivo; procedure, shortened: as §3
Rattus norvegicus [14] = test: Distribution in Sprague-Dawley rat kidney at 300 umol/kg, sc after 2 hrs; assay type: ADME, organism-based; settings: in vivo; procedure, shortened: as §3
Rattus norvegicus [15] = test: Distribution in Sprague-Dawley rat kidney at 300 umol/kg, sc after 8 hrs; assay type: ADME, organism-based; settings: in vivo; procedure, shortened: as §3
Rattus norvegicus [16] = test: Distribution in Sprague-Dawley rat liver at 300 umol/kg, sc after 2 hrs; assay type: ADME, organism-based; settings: in vivo; procedure, shortened: as §3
Rattus norvegicus [17] = test: Distribution in Sprague-Dawley rat liver at 300 umol/kg, sc after 8 hrs; assay type: ADME, organism-based; settings: in vivo; procedure, shortened: as §3

Compound | logD [5] | Drug uptake (Rattus norvegicus [8]) | Activity (Rattus norvegicus [1]) | Activity (Rattus norvegicus [2]) | Activity (Sapajus apella [3]) | Activity (Sapajus apella [4]) | other results
COCCOCCOCCOc1ccc(C2=N[C@@](C)(C(=O)OC(C)C)CS2)c(O)c1 | – | – | 13.9% | 22.1% | 19.5% | – | –
CCOC(=O)[C@@]1(C)CSC(c2ccc(OCCOCCOCCOC)cc2O)=N1 | – | – | – | 11.4% | – | 17.9% | –
C[C@]1(C(=O)O)CSC(c2ccccc2O)=N1 | -0.34 | – | – | – | – | – | –
C[C@]1(C(=O)O)CSC(c2ccc(O)cc2O)=N1 [DEFERITRIN] | – | 6 nmol/g | 1.1% | 1.1% | 16.8% | 15.9% | concentration (Plasma): < 10 µM; Drug uptake (Rattus norvegicus [16]): 48 nmol/g; Drug uptake (Rattus norvegicus [17]): 12 nmol/g; Drug uptake (Rattus norvegicus [11]): 5 nmol/g; Drug uptake (Rattus norvegicus [14]): 100 nmol/g; Drug uptake (Rattus norvegicus [15]): 9 nmol/g

Now from value to compound, other results behind:

logD [5] | Drug uptake (Rattus norvegicus [8]) | Compound | Activity (Rattus norvegicus [1]) | Activity (Rattus norvegicus [2]) | Activity (Sapajus apella [3]) | Activity (Sapajus apella [4]) | other results
-0.93 | – | O=C(O)[C@H]1CSC(c2ccccc2O)=N1 | – | – | – | – | –
-0.91 | – | CC1(C)SC(c2ccc(O)cc2O)=N[C@H]1C(=O)O | – | – | – | – | –
– | 38 nmol/g | COc1ccc(C2=N[C@@](C)(C(=O)O)CS2)c(O)c1 | 6.6% | – | – | – | concentration at 2 h [6]: 470 µM; concentration at 8 h [7]: 75 µM; Activity (Rattus norvegicus [9]): Active
-0.34 | – | CC1(C)SC(c2ccccc2O)=N[C@H]1C(=O)O | – | – | – | – | –
-1.1 | 30 nmol/g | COCCOCCOCCOc1ccc(C2=N[C@@](C)(C(=O)O)CS2)c(O)c1 | 5.5% | 8.7% | 25.4% | 30.4% | concentration (Plasma): < 10 µM; Drug uptake (Rattus norvegicus [10]): 3 nmol/g; Drug uptake (Rattus norvegicus [11]): 9 nmol/g; Drug uptake (Rattus norvegicus [12]): 5 nmol/g; Drug uptake (Rattus norvegicus [13]): 2 nmol/g; Drug uptake (Rattus norvegicus [14]): 41 nmol/g; Drug uptake (Rattus norvegicus [15]): < 10 nmol/g
